Six compounds from ChEMBL document CHEMBL1124340, “Acyclic analogues of 3'-azido-3'-deoxythymidine as potential antiviral agents. Nucleoside synthesis by Michael addition” (J Med Chem, 1989) can be followed below.

Data set [1] has as its system Vero. As to the kind of experiment: In vitro inhibitory activity against HSV-2 in vero cells of african green monkey at concentration 100 uM; Inactive. Format: functional, cell-based. The settings on record: Chlorocebus sabaeus.
The nature of data set [2]: Toxicity in Vero (African green monkey) cells at concentration 100 uM; compound found nontoxic. The settings on record: chlorocebus aethiops, in vitro.
Data set [3] relates to Vero. As to the kind of experiment: In vitro inhibitory activity against HSV-1 in vero cells of african green monkey at concentration 100 uM; Inactive. The class given is functional, cell-based. To be noted: Chlorocebus sabaeus.
Data set [4] concerns Vero. In words: In vitro inhibitory activity against HSV-1 in Vero (African green monkey) cells at concentration 100 uM; Inactive. To be noted: Chlorocebus sabaeus.
For another data set, the species on record is Homo sapiens. As to the kind of experiment: In vitro inhibitory activity against HIV-1 in human peripheral blood mononuclear cells at concentration 100 uM; Inactive. The class given is functional. An outline of the steps:
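Mitogen-stimulated PBM cells, three days old (10⁶ cells/mL), came from hepatitis- and HIV-1-seronegative donors. They were infected with HIV-1 strain LAV at about 100 TCID₅₀/mL. Compounds were added about 45 min post-infection and tested up to 100 μM. On day 5 the supernatant was clarified, virus pelleted, and reverse transcriptase activity measured. Cells came from three donors.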

In data set [5] the test system is Vero. As to the kind of experiment: In vitro inhibitory activity against HSV-2 in vero cells in african green monkey at concentration 100 uM; Inactive. Format: functional, cell-based. The settings on record: Chlorocebus sabaeus.
Data set [6] in a line: Toxicity in Vero (African green monkey) cells at concentration 100 uM; compound found nontoxic. The settings on record: chlorocebus aethiops, in vitro. This is another data set of the same source.
The test system of data set [7] is Vero. As to the kind of experiment: In vitro inhibitory activity against HSV-1 in vero cells in african green monkey at concentration 100 uM; Inactive. Format: functional, cell-based. To be noted: Chlorocebus sabaeus.
For data set [8], the system named is Vero. In words: In vitro inhibitory activity against HSV-2 in Vero (African green monkey) cells at concentration 100 uM; Inactive. To be noted: Chlorocebus sabaeus.
Data set [9] deals with Vero. In words: In vitro inhibitory activity against HSV-1 in vero cells in african green monkey at concentration 100 uM; IA is inactive. The class given is functional, cell-based. The settings on record: Chlorocebus sabaeus.
Data set [10] has as its system Vero. In words: In vitro inhibitory activity against HSV-2 in vero cells of african green monkey at concentration 100 uM; IA is inactive. The class given is functional, cell-based. To be noted: Chlorocebus sabaeus.
Data set [11] in a line: Toxicity in Vero (African green monkey) cells at concentration 100 uM; compound was found nontoxic. The settings on record: chlorocebus aethiops, in vitro.

Each structure is given as a SMILES string. Calls of active or inactive are those of the source. No cut-off for these calls is given here.

Consider `COC(=O)CC(SCCO)n1cc(C)c(=O)[nH]c1=O` (stereo not drawn), for which the result in the data set on Vero [1] and in the data set with Vero [3] was inactive. Also, the Toxicity entry in data set [2] was “Non-toxic”.
Consider `Cc1cn(C(CCO)OCCO)c(=O)[nH]c1=O` (stereo not drawn), for which the result in the data set on Vero [4], in the data set listed under Homo sapiens, in the data set on Vero [5], with Vero [7] and in the data set on Vero [8] was inactive. The Toxicity result in data set [6] is reported as “Non-toxic”.
With `COC(=O)COC(CC(=O)OC)n1cc(C)c(=O)[nH]c1=O` (stereo not drawn), the result with Vero [4], in the data set filed under Homo sapiens, with Vero [5], in the data set on Vero [7] and with Vero [8] was inactive. For the same compound, the Toxicity entry in data set [6] is given as “Non-toxic”.
Regarding `Cc1cn(C(CCO)SCCO)c(=O)[nH]c1=O` (stereo not drawn), the Activity entry with Vero [9] and with Vero [10] was “No activity” each time. Also, in the data set listed under Homo sapiens, the result was inactive. Moreover, the Toxicity entry in [11] is on record as “Non-toxic”.
Take `Cc1cn(C(CCN=[N+]=[N-])OCCO)c(=O)[nH]c1=O` (stereo not drawn): the result in the data set on Vero [4], in the data set filed under Homo sapiens, with Vero [5], with Vero [7] and with Vero [8] was inactive. Besides, the Toxicity entry in [6] was “Non-toxic”.
`COC(=O)/C=C/n1cc(C)c(=O)[nH]c1=O`: the result in the data set with Vero [1] and with Vero [3] was inactive. Besides, the Toxicity result in data set [2] was “Non-toxic”.
